CHRM1 antagonist: human CHRM1 antagonism. P11229. CHO-K1 hM1, Fluo-8 calcium fluorescence, ACh EC80 antagonist. inhibition, % at 3 µM. hit rate 1.3% among 360,000. AID 588852;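 active = percent inhibition above its own plate's cutoff, namely the mean of that plate's compound wells plus 3 SD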;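 also: peak over basal fluorescence ratio during 140 s after agonist addition; 0% = ACh EC80 plus DMSO and 100% = DMSO alone without agonist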
Target sequence (P11229 whole entry, looked up): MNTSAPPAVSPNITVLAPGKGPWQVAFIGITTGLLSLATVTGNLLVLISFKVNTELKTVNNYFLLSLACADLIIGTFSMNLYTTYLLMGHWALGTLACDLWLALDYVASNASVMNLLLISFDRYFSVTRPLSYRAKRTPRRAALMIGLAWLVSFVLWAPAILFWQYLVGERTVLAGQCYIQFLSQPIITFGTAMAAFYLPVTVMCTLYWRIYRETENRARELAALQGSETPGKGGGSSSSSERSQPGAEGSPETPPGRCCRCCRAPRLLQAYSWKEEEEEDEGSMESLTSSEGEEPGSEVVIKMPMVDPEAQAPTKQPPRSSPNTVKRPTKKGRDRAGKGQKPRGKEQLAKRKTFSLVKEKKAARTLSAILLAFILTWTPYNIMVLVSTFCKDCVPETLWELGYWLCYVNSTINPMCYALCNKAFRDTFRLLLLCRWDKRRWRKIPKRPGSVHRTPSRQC
CHRM1 agonist: human M1 muscarinic receptor agonism. P11229. CHO-K1 hM1, Fluo-8 calcium fluorescence, agonist mode; 0% DMSO, 100% acetylcholine EC100. activation, % at 3 µM. hit rate 0.33% among 360,000. AID 588814;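 active = activation above the run's mean compound activation plus 3 SD, cut at about 16% in these data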;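 also: peak over basal fluorescence ratio within a 140 s kinetic read after compound addition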
TAAR1 ag: human TAAR1 agonism. Q96RJ0. CHO RD-HGA16 TAAR1, Fluo-8 calcium fluorescence; vehicle wells 0%, saturating PEA agonist 100%. activation, % at 3 µM. hit rate 0.99% among 360,000. AID 624467;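 active = activation above the mean activation of all test compounds in the run plus 3 SD, cut at about 38% in these data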
Target sequence (Q96RJ0 whole entry, looked up): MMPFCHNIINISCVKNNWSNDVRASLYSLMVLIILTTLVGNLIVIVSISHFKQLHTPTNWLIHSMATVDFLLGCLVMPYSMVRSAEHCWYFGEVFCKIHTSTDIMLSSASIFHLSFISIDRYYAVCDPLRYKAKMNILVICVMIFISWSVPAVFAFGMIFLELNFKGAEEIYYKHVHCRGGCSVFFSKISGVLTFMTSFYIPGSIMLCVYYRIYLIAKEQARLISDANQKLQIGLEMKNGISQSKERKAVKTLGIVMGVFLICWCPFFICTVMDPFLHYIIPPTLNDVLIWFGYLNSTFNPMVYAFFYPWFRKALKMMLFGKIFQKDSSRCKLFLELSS
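Assay system – CHO-derived RD-HGA16 cells with stable Gα16 and human TAAR1 · Compound dosing – one-point dosing at 3 µM (nominal) · Incubation – 17-24 h seeding, 75 min 37 °C dye, 30 min RT · Measured by – kinetic Fluo-8 calcium fluorescence · Control set – DMSO vehicle as 0%, PEA at EC100 as 100% · Repeats – single well for each compound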
TAAR1 antagonist: antagonists of human TAAR1 | CHO RD-HGA16 TAAR1, Fluo-8 calcium fluorescence, antagonist | inhibition, % at 3 µM | hit rate 1.5% among 360,000 | AID 624466;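 active = inhibition above a per-plate cutoff, the mean inhibition of test compounds on that plate plus 3 SD, cut at about 49% in these data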;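 also: 0% = DMSO plus EC80 beta-PEA response and 100% = DMSO alone without agonist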
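Test system: CHO RD-HGA16 cells bearing hTAAR1 | Reagent: β-PEA, EC80 | Compound dosing: 3 µM, single point | Schedule: Dye loading 75 min at 37 °C, then 30 min room temperature | Signal: Calcium fluorescence with Fluo-8 | Evaluation: Percent inhibition of PEA-evoked calcium signal, max/basal emission ratio | Control set: DMSO-only wells and EC80 β-PEA-stimulated wells | Repeats: Singlicate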
CHRM1 PAM: positive allosteric modulators of human M1 muscarinic receptor; P11229; CHO-K1 hM1, Fluo-8 calcium fluorescence, ACh EC20; 0% = ACh EC20, 100% = maximal ACh; activation, % at 3 µM; hit rate 0.088% among 360,000; in the data active = activation above about 19%, passing the limit was not always enough
TAAR1 ag conf: human TAAR1 agonism, confirmed; CHO RD-HGA16 TAAR1, Fluo-8 calcium fluorescence; scaled: DMSO 0%, maximal phenethylamine 100%; hit rate 82% among 2,400; shares compounds with TAAR1 ag; AID 651783; activation, % at 3 µM;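 active = activation above a cutoff set at the run's mean compound activation plus 3 SD, cut at about 39% in these data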
Ga16 ag counter: nonselective agonist in parental cells, TAAR1 agonist counter-screen; shares compounds with TAAR1 ag; CHO-Ga16 parental, Fluo-8 calcium fluorescence; normalized to maximal ATP response, DMSO zero; activation, % at 3 µM; hit rate 50% among 2,400; AID 651787;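 active = activation above the run cutoff, the mean activation over all tested wells plus 3 SD, cut at about 12% in these data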;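 also: 0% = DMSO wells and 100% = maximal ATP response on the peak over basal ratio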
TAAR1 desens: human TAAR1 agonist that also desensitizes the receptor. shares compounds with TAAR1 ag. CHO RD-HGA16 hTAAR1, Fluo-8 calcium, beta-PEA response inhibition. inhibition, % at 3 µM. hit rate 46% among 2,400. AID 651951;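 active = inhibition above the run cutoff, the mean inhibition of all test compounds plus 3 SD, cut at about 49% in these data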;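 also: beta-PEA stimulus applied at its EC80; loss of beta-PEA calcium signal after compound pretreatment read as receptor desensitization; 0% = DMSO with beta-PEA at EC80 and 100% = DMSO alone without agonist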
Ga16 nonsel ant: nonselective Ga16 antagonist in TAAR1 agonist counter-screen | shares compounds with TAAR1 ag | inhibition, % at 3 µM | hit rate 39% among 2,400 | CHO-Ga16 ATP-induced calcium, Fluo-8 fluorescence;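 active = inhibition above the plate's mean compound inhibition plus 3 SD, computed per plate, cut at about 22% in these data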;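 also: 0% = EC80 ATP with DMSO and 100% = DMSO wells without ATP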
* = called active by the depositor; nt = no result shown. Most compounds without a hit are left out; they make up all but 3.4% or so of the library.

SMILES | CHRM1 antagonist | CHRM1 agonist | TAAR1 ag | TAAR1 antagonist | CHRM1 PAM | TAAR1 ag conf | Ga16 ag counter | TAAR1 desens | Ga16 nonsel ant
COC(=O)c1cc2c(c3c4cc(C)ccc4n(S(=O)(=O)c4cccc(C)c4)c13)C(=O)N(C)C2 | nt | nt | -1.8 | -41.0 | nt | nt | nt | nt | nt
COc1ccc(CNCCc2ccccc2)cc1OCC(N)=O | -7.5 | -12.8 | 52.0* | -2.6 | 1.2 | 75.5* | 1.5 | 21.7 | -2.6
CCOC(=O)c1c(NC(=O)CSc2nc3cccnc3n2C)sc(C(C)=O)c1C | -31.0 | -3.5 | nt | nt | 1.4 | nt | nt | nt | nt
O=C1NC(Cc2ccccc2)c2nc3cc(F)ccc3c(=O)n2-c2cc(Cl)ccc21 (stereo unspecified) | nt | nt | 72.2* | 23.8 | nt | 49.9* | 16.6* | 13.9 | 11.7
Cc1cccc(C(=O)NC(=S)N2CCc3ccccc3C2)c1 | -5.6 | -8.5 | 61.9* | 17.8 | -1.8 | 65.4* | 3.0 | 31.8 | 7.2
c1ccc2c(Cn3ccnc3)c[nH]c2c1 | 1.6 | -1.7 | 54.2* | 12.9 | 1.3 | 71.0* | 4.1 | 35.9 | 6.7
O=C(N/N=C\c1c(O)ccc2ccccc12)c1cncc(Br)c1 | -8.4 | 41.8* | 120.7* | 58.7* | 1.5 | 72.1* | 89.6* | 52.1* | 58.2*
CCN(CC)c1ccc(/C=C/C(=O)C2C(=O)C=C(C)OC2=O)cc1 (stereo unspecified) | 56.2* | 133.8* | 406.2* | 107.8* | -36.8 | 536.0* | 663.6* | 108.6* | 104.8*
CC(=O)c1c(C)oc2ccc(NS(=O)(=O)c3ccc(O)c(C(=O)O)c3)cc12 | -15.6 | 1.0 | -2.5 | -2.9 | 9.5 | nt | nt | nt | nt
CC(=O)Nc1ccc(NC(=O)N(c2ccccc2)c2ccccc2)cc1 | -4.1 | -4.0 | 0.8 | -7.4 | 4.7 | nt | nt | nt | nt
COc1ccccc1Nc1nc(NCc2ccco2)c2ccccc2n1 | 2.8 | -6.5 | -0.1 | -36.0 | -7.0 | nt | nt | nt | nt
O=C(NC(=S)N1CCN(c2ccccc2)CC1)c1ccc(S(=O)(=O)N2CCOCC2)cc1 | -15.1 | -4.5 | -2.3 | -18.8 | 7.3 | nt | nt | nt | nt
Cc1cc(C)nc(NS(=O)(=O)c2ccc(NC(=O)c3cc(-c4ccccc4)nc4ccccc34)cc2)n1 | -11.1 | -8.7 | 5.0 | 5.7 | 2.5 | nt | nt | nt | nt
Cc1ccc(-c2c(C(=O)N/N=C/c3ccco3)nnn2-c2nonc2N)cc1 | 9.4 | 7.4 | 87.5* | -1.0 | -2.8 | 110.5* | 78.6* | 22.9 | 6.8
COCCNC(=O)C1CCCN(Cc2ccccc2)CC1 (stereo unspecified) | -4.6 | -7.0 | 3.7 | -13.5 | 5.4 | nt | nt | nt | nt
CN=c1scc(-c2cccs2)n1/N=C/c1ccc(O)c(O)c1O | 11.8 | 3.4 | 45.0* | 14.2 | -5.4 | 56.4* | 21.3* | 45.5 | 18.0
O=c1[nH]c(=O)n(-c2ccccc2)c2c1C(C(F)(F)F)(C(F)(F)F)N=C(CCC1CCCCC1)N2 | -4.4 | 1.9 | 47.4* | -2.2 | 8.2 | 100.9* | 70.5* | 95.4* | 51.6*
Cc1ccc(C)c2[nH]c(=O)c(C(c3nnnn3Cc3ccco3)N3CCc4ccccc4C3)cc12 (stereo unspecified) | -1.1 | -3.7 | 52.2* | 44.5 | 8.7 | 58.5* | 3.0 | 7.4 | 5.3
Cc1cccc(NC(=S)NCc2ccc(F)cc2)c1C | -9.3 | -3.2 | 1.1 | 2.8 | 16.0 | nt | nt | nt | nt
COC(=O)N1C[C@H](OCc2cn(-c3ccc(OC)cc3)nn2)[C@H]2C[C@@H]1c1ccccc1O2 | nt | nt | -1.5 | -7.9 | nt | nt | nt | nt | nt
CCC(=O)N1CCC1(C)C(=O)Nc1ccc(OC(F)F)cc1 (stereo unspecified) | -14.4 | -2.4 | 0.8 | -12.8 | 5.8 | nt | nt | nt | nt
CCNC(=S)NNC(=S)NCc1ccccc1 | 2.3 | -2.5 | 2.6 | -9.3 | -3.5 | nt | nt | nt | nt
Cc1cccc(NC(=O)C(=O)NCCc2c[nH]c3ccccc23)c1C | -17.3 | 3.9 | 19.8 | 11.7 | 5.0 | nt | nt | nt | nt
CN1CCCCC(NC(=O)c2ccccc2)C1=O (stereo unspecified) | nt | nt | 1.8 | -7.1 | nt | nt | nt | nt | nt
C=CCN=C1NC(c2cccc(F)c2)C(C(=O)OC)=C(C)N1Cc1cccc(C(F)(F)F)c1 (stereo unspecified) | nt | nt | 106.6* | 92.4* | nt | 88.9* | 54.6* | 92.5* | 72.9*
SMILES | CHRM1 antagonist | CHRM1 agonist | TAAR1 ag | TAAR1 antagonist | CHRM1 PAM | TAAR1 ag conf | Ga16 ag counter | TAAR1 desens | Ga16 nonsel ant
CN(C[C@@H](CC1CCCCC1)N(C[C@H](Cc1ccccc1)N(CCc1ccccc1)N=O)N=O)N=O | 10.2 | -2.2 | 60.1* | 6.8 | -5.4 | 93.8* | 1.5 | 35.5 | -4.2
Cc1cc(Br)cn2c(Cc3ccsc3)c(C(C)(C)C)nc12 | 21.1 | -6.5 | 1.3 | -13.7 | -20.8 | nt | nt | nt | nt
CCOc1ccc(NC(=O)N2CCc3ccccc3C2)cc1 | -4.8 | -5.1 | 50.7* | -3.2 | 1.0 | 54.2* | -0.4 | 12.3 | 12.3
COC(=O)[C@]12C[C@H](CC(=O)NCCC(C)C)C(=O)N(Cc3ccccc3)C1=C[C@H](C1CCCC1)O[C@@H]2C | nt | nt | -1.1 | -33.5 | nt | nt | nt | nt | nt
CCOC(=O)C(NCCc1ccccc1)(NC(C)=O)C(F)(F)F (stereo unspecified) | -10.6 | 0.3 | nt | nt | 9.4 | nt | 1.0 | nt | 2.8
Fc1ccc(NC(=S)N2CCc3ccccc3C2)c(F)c1 | -8.2 | -5.0 | 42.6* | 17.9 | 6.3 | 72.3* | 13.3* | 21.3 | 4.3
COc1ccc(N(C)S(=O)(=O)c2cccc(C(=O)Nc3ccc4c(c3)OCCO4)c2)cc1 | 12.1 | -1.0 | 3.7 | 35.9 | -1.8 | nt | nt | nt | nt
COc1ccc(Cn2c(SCc3ccccc3C)nc3cc(OC)c(OC)cc3c2=N)cc1 | 15.5 | -1.7 | 51.7* | 9.4 | 7.6 | 71.3* | 30.6* | 46.7 | 33.6*
Cc1cc(/C=C2/SC(=O)NC2=O)c(C)n1-c1ccc(N2CCOCC2)cc1 | -2.7 | 19.9* | 53.8* | 27.9 | 1.5 | 60.0* | 38.0* | 29.8 | 24.1*
CC(NCc1ccc(OCc2ccc(Cl)cc2)cc1)C(O)c1ccccc1 (stereo unspecified) | 13.1 | 3.7 | 52.4* | 26.5 | -0.2 | 38.9* | 26.9* | 48.6* | 39.9*
COc1ccc(NC(=S)N2CCc3ccccc3C2)cc1OC | -3.2 | 3.8 | nt | nt | 5.3 | nt | 7.0 | nt | 4.0
C=CCC[C@H](Cc1ccc(F)cc1)C(=O)OC[C@H](Cc1c[nH]c2ccccc12)NC(=O)[C@@H](CC=C)CC(=O)N[C@@H](CO)Cc1ccccc1 | -22.0 | 2.6 | 3.8 | 2.2 | 18.1 | nt | nt | nt | nt
